Data set [1] in a line: Cytotoxicity against human THP-1 cells. In kind it is toxicity, cell-based.
The nature of data set [2]: Intrinsic clearance in mouse liver microsomes. Type of data set: ADME, Microsome.
Data set [3] is described as follows: Kinetic aqueous solubility of the compound by CLND method. Type of data set: physicochemical. The following applies: buffer; read-out: Kinetic_solubility.
Data set [4] in a line: Inhibition of chymotrypsin activity of proteasome beta5 subunit in Leishmania donovani amastigotes infected in human THP-1 cells incubated for 96 hrs by INMAC assay. The following applies: THP-1, 96 h, read-out: pEC50 (converted).
A short description of data set [5]: Solubility of the compound in FaSSIF at pH 6.5 measured after 4 hrs by HPLC-UV analysis. In kind it is physicochemical. The conditions noted are these: for solubility at 4 h: FaSSIF, pH 6.5.
Data set [6] in a line: Genotoxicity against Salmonella typhimurium by Ames test. Type of data set: toxicity. The conditions noted are these: salmonella enterica subsp. enterica serovar typhimurium.
The test system of data set [7] is Leishmania donovani. Put plainly: Antileishmanial activity against amastigote stage of Leishmania donovani MHOM/ET/67/HU3 infected in BALB/c mouse assessed as reduction in parasitemia at 25 mg/kg, po bid for 10 days. In kind it is functional, organism-based. The following applies: time 10.0 day.
Data set [8] relates to Leishmania donovani. Put plainly: Antileishmanial activity against amastigote stage of Leishmania donovani MHOM/ET/67/HU3 infected in po dosed BALB/c mouse assessed as reduction in parasitemia administered twice a day for 10 days. Type of data set: functional. The following applies: MHOM/ET/67/HU3, 240 h, time 10 day.
The nature of data set [9]: Metabolic stability of the compound in human plasma assessed as parent compound remaining measured after 3 hrs. In kind it is ADME, cell-free. The following applies: read-out: Stability.
Data set [10] can be described thus: Metabolic stability of the compound in mouse plasma assessed as parent compound remaining measured after 3 hrs. Type of data set: ADME, cell-free. The following applies: read-out: Stability.
A short description of data set [11]: Time during which drug concentration exceeds EC90 for inhibition of chymotrypsin activity of proteasome beta5 subunit in Leishmania donovani amastigotes infected in human THP-1 cells in NMRI mouse blood at 10 mg/kg, po by UPLC-MS/MS analysis. The following applies: in vivo. In kind it is organism-based. The method, boiled down: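 Mice received a single 10 mg/kg oral dose, with a separate 3 mg/kg iv arm in the same PK study. Blood levels were followed over time, and time above the EC90 threshold was taken from the oral blood profile.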

The nature of data set [12]: Time during which drug concentration exceeds EC90 for inhibition of chymotrypsin activity of proteasome beta5 subunit in Leishmania donovani amastigotes infected in human THP-1 cells in NMRI mouse blood at 50 mg/kg, po by UPLC-MS/MS analysis. In kind it is organism-based. The conditions noted are these: in vivo. The method, boiled down: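 Not measured directly. Time above EC90 at 50 mg/kg po was projected from the 10 mg/kg oral mouse blood profile, assuming exposure rises linearly with dose.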

The next data set concerns THP-1. The conditions noted are these: Leishmania donovani, time 96.0 hrs.

In brackets after ≈: the same amount, converted by molar mass. Activity calls are given as the source filed them.

In [1], `O=C(Nc1cccc(-c2cn3cc(N4CCOCC4)cnc3n2)n1)N1CCCC1` gave an EC50 greater than 50.1 µM. Besides, the CLH in data set [2] was less than 0.5 mL/min/g.
The matching figures for `O=C(Nc1ccc(F)c(-c2ccn3c(N4CCNCC4)cnc3n2)c1)N1CCCC1`: greater than 50.1 µM and less than 0.5 mL/min/g.
Regarding `CC(=O)N1CCN(c2cnc3nc(-c4cc(NC(=O)N5CCCC5)ccc4F)ccn23)CC1`, the EC50 in data set [1] is greater than 50.1 µM.
Consider `C[C@H]1CN(c2cnc3nc(-c4cc(NC(=O)N5CCCC5)ccc4F)ccn23)CCO1`, for which, in [3], the solubility kinetic was no less than 362 µM. Moreover, the EC50 in data set [4] was 1260 nM. Also, the solubility at 4 h in [5] worked out at 1320 µM (≈ 561 µg/mL). This compound came in with a CLH in [2] of 2.7 mL/min/g.
As to `O=C(Nc1ccc(F)c(-c2cn3ncc(N4CCOCC4)cc3n2)c1)N1CCCC1`, in [1], the EC50 was greater than 50.1 µM.
As for `O=C(Nc1cc(-c2cn3cc(N4CCOCC4)cnc3n2)ncn1)N1CCCC1`, the EC50 in data set [1] was greater than 50.1 µM. This compound registered a CLH in data set [2] of less than 0.5 mL/min/g.
`O=C(Nc1cccc(-c2nc3ccccc3o2)c1)c1ccco1` gave an EC50 in data set [1] greater than 50.1 µM. For the same compound, in [6], the Activity result was “Toxic”.
With `O=C(Nc1ccc(F)c(-c2cnn3c(-c4ccccc4)cnc3n2)c1)N1CCCC1`, the EC50 in [4] was 1260 nM; in [1], greater than 50.1 µM. The solubility at 4 h in [5] stood at 3 µM (≈ 1.21 µg/mL). This compound also came in with a CLH in data set [2] of 3.3 mL/min/g.
Regarding `O=C1CN(c2cnc3nc(-c4cc(NC(=O)N5CCCC5)ccc4F)ccn23)CCN1`, the EC50 in [1] is greater than 50.1 µM.
Regarding `O=C(Nc1cccc(-c2cc3ncc(-c4ccccc4)cn3n2)c1)N1CCCC1`, the EC50 in [1] was greater than 50.1 µM.
For `O=C(Nc1ccc(F)c(-c2nc3ncc(N4CCOCC4)cn3n2)c1)N1CCCC1`, in data set [2], the CLH was less than 0.5 mL/min/g.
The compound `O=C(Nc1cccc(-c2cc3cc(-c4ccccc4)cnc3[nH]2)c1)N1CCCC1` showed an EC50 in data set [1] greater than 50.1 µM.
In the case of `O=C(Nc1ccc(F)c(-c2ccn3c(N4CCOCC4)cnc3n2)c1)N1CCCC1` [GSK-3494245], in data set [4], the EC50 was 1580 nM. In data set [1], the EC50 is no less than 63.1 µM. In addition, the solubility at 4 h in data set [5] is 440 µM (≈ 181 µg/mL). The compound further had a CLH in data set [2] of 0.8 mL/min/g. The Activity result in data set [6] was “Non-Toxic”. In the data set on Leishmania donovani [7], the result was Active. Moreover, in the data set with Leishmania donovani [8], the ED90 came to 16 mg/kg and the ED99 worked out at 30 mg/kg.
Turning to `O=C(Nc1nccc(-c2cn3cc(N4CCOCC4)cnc3n2)n1)N1CCCC1`, the EC50 in [1] was greater than 50.1 µM. Further, the solubility in [5] (simulated gi fluid, pH 6.5, 4 h) is greater than 2500 µM. This compound gave a CLH in data set [2] of less than 0.5 mL/min/g.
Take `O=C(Nc1ccc(F)c(-c2cn3cc(N4CCOCC4)cnc3n2)c1)N1CCCC1`: the EC50 was 631 nM in [4] and greater than 50.1 µM in data set [1]. In data set [5], this compound displayed a solubility at 4 h of 15 µM (≈ 6.16 µg/mL). Moreover, the CLH in data set [2] is less than 0.5 mL/min/g. Further, the remaining at 3 h in data set [9] and in data set [10] was 100% in each case. Further, the “T>EC90” value in data set [11] was 2 h; in [12], greater than 6 h. The Activity result in [6] is “Toxic”. Further, the pEC90 in the data set with THP-1 worked out at 5.7.
In data set [1], `O=C(Nc1ccc(F)c(-c2cc3nc(N4CCOCC4)cnc3[nH]2)c1)N1CCCC1` showed an EC50 greater than 50.1 µM.
In the case of `O=C(Nc1cnnc(-c2cn3cc(N4CCOCC4)cnc3n2)c1)N1CCCC1`, the EC50 in [1] was greater than 50.1 µM. In data set [2], this compound came in with a CLH of less than 0.5 mL/min/g.
`COc1ccc(NC(=O)N2CCCC2)cc1-c1cn2cc(N3CCOCC3)cnc2n1` gave an EC50 in data set [1] greater than 50.1 µM. Besides, in data set [2], the CLH was less than 0.5 mL/min/g.
In the case of `O=C(Nc1cccc(-c2nc3ncccc3o2)c1)c1ccco1`, the EC50 in data set [4] is 6310 nM; in [1], greater than 50.1 µM. Further, the CLH in [2] worked out at 24 mL/min/g.
In data set [1], `O=C(Nc1cccc(-c2cc3cc(N4CCOCC4)nnc3o2)c1)N1CCCC1` showed an EC50 greater than 50.1 µM.
The compound `O=C(Nc1ccc(F)c(-c2cn3nc(N4CCOCC4)cnc3n2)c1)N1CCCC1` gave a solubility at 4 h in data set [5] of 32 µM (≈ 13.2 µg/mL). Besides, the Activity entry in data set [6] is on record as “Toxic”.
For the compound `Cn1c(-c2cc(NC(=O)N3CCCC3)ccc2F)cc2cc(N3CCOCC3)cnc21`, the EC50 in [1] is greater than 50.1 µM.
In data set [1], `O=C(Nc1cncc(-c2cn3cc(N4CCOCC4)cnc3n2)n1)N1CCCC1` had an EC50 greater than 50.1 µM. Moreover, the CLH in [2] is less than 0.5 mL/min/g.
With `O=C(Nc1ccc(F)c(-c2nc3cc(N4CCOCC4)cnn3n2)c1)N1CCCC1`, the values for the EC50 in data set [4] and in data set [1] were 794 nM and greater than 50.1 µM, respectively. This compound also showed a solubility at 4 h in data set [5] of 182 µM (≈ 74.9 µg/mL). The compound also registered a CLH in [2] of 0.7 mL/min/g.
Regarding `C[C@@H]1CN(c2cnc3nc(-c4cc(NC(=O)N5CCCC5)ccc4F)ccn23)CCO1`, the solubility kinetic in data set [3] was found to be 345 µM (≈ 146 µg/mL). The EC50 in [4] was 1000 nM. The compound further yielded a solubility at 4 h in data set [5] of 1580 µM (≈ 670 µg/mL). In [2], this compound had a CLH of 1.8 mL/min/g.

Source of the values: ChEMBL document CHEMBL5149983, “Scaffold-Hopping Strategy on a Series of Proteasome Inhibitors Led to a Preclinical Candidate for the Treatment of Visceral Leishmaniasis” (J Med Chem, 2021).
